Converted amounts (≈) assume the structure as drawn.
Tests used:
Mus musculus [1] = assay: Anxiolytic activity in po dosed mouse measured after 60 mins post dose by black/white box test; format: functional; conditions: Mus musculus, po, 1 h; read-out: ED50
Outline: (§1)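 Mice dosed orally 60 min before testing, then placed in the centre of the illuminated white compartment of a two-part black/white box. Time spent exploring the white and black sides recorded; longer time in the white side read as anxiolytic effect. Model used for both potency and duration of action.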

[2] = biological target: T1, Cholecystokinin receptor type A (Rattus norvegicus, UniProt P30551); assay: Displacement of [3H]CCK8 from rat pancreas CCK1 receptor at by liquid scintillation counting
T1 sequence (P30551 whole entry): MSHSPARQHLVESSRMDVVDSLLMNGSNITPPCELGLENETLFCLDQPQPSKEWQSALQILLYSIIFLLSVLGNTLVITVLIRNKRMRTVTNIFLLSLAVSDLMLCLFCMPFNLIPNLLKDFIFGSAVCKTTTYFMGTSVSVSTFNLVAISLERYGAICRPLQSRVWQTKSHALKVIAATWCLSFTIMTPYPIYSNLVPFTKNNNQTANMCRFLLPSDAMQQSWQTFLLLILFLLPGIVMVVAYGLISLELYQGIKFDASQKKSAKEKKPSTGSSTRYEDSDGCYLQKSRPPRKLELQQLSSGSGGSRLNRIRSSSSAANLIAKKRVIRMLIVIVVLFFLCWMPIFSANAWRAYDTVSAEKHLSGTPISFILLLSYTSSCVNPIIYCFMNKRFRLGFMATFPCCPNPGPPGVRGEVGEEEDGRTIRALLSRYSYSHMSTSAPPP
Outline: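 Rat pancreas membranes incubated at 37 °C with [³H]-CCK8s at 0.2 nM; nonspecific binding defined with L-364,718. Bound and free ligand separated by filtration over GF/C filters, then counted by liquid scintillation. Ki calculated using Bmax and KD from separate saturation binding isotherms.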

[3] = Displacement of [3H]CCK8 from guinea pig brain CCK2 receptor by liquid scintillation counting; parameters: species or system Cavia porcellus
Outline: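 Guinea pig brain membranes incubated at 25 °C with [³H]-CCK8s at 0.2 nM; nonspecific binding defined with L-365,260. Bound and free ligand separated by filtration over GF/C filters, then counted by liquid scintillation. Ki calculated using Bmax and KD from separate saturation binding isotherms.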

[4] = Selectivity ratio of pKi for guinea pig brain CCK2 receptor to pKi for rat pancreas CCK1
Outline: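 Radioligand displacement binding to guinea pig brain membranes (CCK2, incubated at 25 °C) and rat pancreas membranes (CCK1, incubated at 37 °C) with 0.2 nM [³H]-CCK8s. Non-specific binding was defined with L-365,260 (CCK2) or L-364,718 (CCK1). Bound ligand was separated by GF/C filtration and counted by liquid scintillation. Ki values were derived for each subtype, with KD and Bmax taken from separate saturation isotherms.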

[5] = Solubility of the compound at pH 2.4; format: physicochemical; conditions: buffer
Mus musculus [6] = assay: Anxiolytic activity in po dosed mouse assessed as duration of action of the compound measured after 60 mins post dose by black/white box test; format: functional; outline: as §1
[7] = Clearance in rat administered as methocel suspension; format: ADME, organism-based; conditions: in vivo
[8] = Half life in rat administered as methocel suspension; format: ADME, organism-based; conditions: in vivo
[9] = Volume of distribution in rat administered as methocel suspension; format: ADME, organism-based; conditions: in vivo
[10] = Oral bioavailability in rat administered as methocel suspension; format: ADME, organism-based; conditions: in vivo

Row | SMILES | Ki [2] | pKi [3] | Ki selectivity ratio (CCK1 Ki / CCK2 Ki) [4] | other results
1 | O=C(Nc1ccccc1)N[C@@H]1C(=O)N(CC23CC4CC(CC(C4)C2)C3)c2ccccc2N(c2ccccc2)C1=O |  |  |  | ED50 (Mus musculus [1]): 0.05 µg/kg
2 | COc1ccc(NC(=O)NC2C(=O)N(CCC(C)C)c3ccccc3N(CCN3CCOCC3)C2=O)c(C)c1 (racemic) | 6610 nM | 7.54 | 229 | 
3 | CCN(CC)CCN1C(=O)C(NC(=O)Nc2ccccc2)C(=O)N(CC2CCCCC2)c2ccccc21 (racemic) [listing 1 of 2 here] | 1510 nM | 8.99 |  | 
4 | CC(C)CCN1C(=O)C(NC(=O)Nc2ccc(Cl)cc2)C(=O)N(CCN2CCOCC2)c2ccccc21 (racemic) | 1020 nM | 8.71 | 525 | 
5 | Cc1cccc(NC(=O)NC2C(=O)N(CCC(C)C)c3ccccc3N(CCN3CCOCC3)C2=O)c1 (racemic) | 275 nM | 9.11 | 372 | 
6 | CC(C)CCN1C(=O)C(NC(=O)Nc2ccc(C(F)(F)F)cc2)C(=O)N(CCN2CCOCC2)c2ccccc21 (racemic) | 1480 nM | 8.44 | 407 | 
7 | CC(C)CCN1C(=O)C(NC(=O)Nc2ccc(Br)cc2)C(=O)N(CCN2CCOCC2)c2ccccc21 (racemic) | 1070 nM | 8.44 | 295 | 
8 | CC(C)CCN1C(=O)C(NC(=O)Nc2ccc(F)cc2)C(=O)N(CCN2CCOCC2)c2ccccc21 (racemic) | 1450 nM | 8.4 | 363 | 
9 | CCOc1ccc(NC(=O)NC2C(=O)N(CCC(C)C)c3ccccc3N(CCN3CCOCC3)C2=O)cc1 (racemic) | > 10000 nM | 7.17 | 148 | 
10 | Cc1cc(Br)ccc1NC(=O)NC1C(=O)N(CCC(C)C)c2ccccc2N(CCN2CCOCC2)C1=O (racemic) | 537 nM | 7.85 | 38 | 
11 | CC(C)CCN1C(=O)C(NC(=O)Nc2ccccc2C(C)C)C(=O)N(CCN2CCOCC2)c2ccccc21 (racemic) | > 10000 nM | 6.89 | 78 | 
12 | Cc1cccc(Cl)c1NC(=O)NC1C(=O)N(CCC(C)C)c2ccccc2N(CCN2CCOCC2)C1=O (racemic) | 5130 nM | 6.93 | 44 | 
13 | COc1ccc(NC(=O)NC2C(=O)N(CCC(C)C)c3ccccc3N(CCN3CCOCC3)C2=O)cc1 (racemic) | 5130 nM | 8.1 | 646 | 
14 | CC(C)CCN1C(=O)C(NC(=O)Nc2ccccc2)C(=O)N(CCN2CCCCC2)c2ccccc21 (racemic) | 2040 nM | 8.17 | 302 | 
15 | COc1ccc(NC(=O)NC2C(=O)N(CCC(C)C)c3ccccc3N(CCN(C)C)C2=O)cc1 (racemic) | 17400 nM | 7.95 | 1550 | 
16 | CCN(CC)CCN1C(=O)C(NC(=O)Nc2ccccc2)C(=O)N(CCC(C)C)c2ccccc21 (racemic) | 4070 nM | 8.8 | 2570 | ED50 (Mus musculus [1]): 0.0006 µg/kg
17 | O=C(Nc1ccccc1)NC1C(=O)N(CCN2CCOCC2)c2ccccc2N(CC2CCCCC2)C1=O (racemic) | 347 nM | 8.56 | 126 | 
18 | Cc1cccc(NC(=O)NC2C(=O)N(CCN3CCOCC3)c3ccccc3N(CC3CCCCC3)C2=O)c1 (racemic) | 174 nM | 9.26 | 316 | 
19 | O=C(Nc1ccccc1)NC1C(=O)N(CCN2CCOCC2)c2cc(F)ccc2N(CC23CC4CC(CC(C4)C2)C3)C1=O (racemic) [listing 1 of 2 here] | 2630 nM | 8.36 |  | solubility [5]: 360 µg/mL (≈ 610 µM)
20 | O=C(Nc1ccc(F)cc1)NC1C(=O)N(CCN2CCOCC2)c2ccccc2N(CC23CC4CC(CC(C4)C2)C3)C1=O (racemic) [listing 1 of 2 here] | 1410 nM | 8.66 |  | solubility ([5]; read-out: solubility): 20 µg/mL (≈ 33.9 µM)
21 | O=C(Nc1ccccc1)NC1C(=O)N(CCN2CCCC2)c2ccccc2N(CC23CC4CC(CC(C4)C2)C3)C1=O (racemic) | 9550 nM | 8.98 | 9120 | 

Row | SMILES | Ki [2] | pKi [3] | Ki selectivity ratio (CCK1 Ki / CCK2 Ki) [4] | other results
22 | CN(C)CCCN1C(=O)C(NC(=O)Nc2ccccc2)C(=O)N(CC23CC4CC(CC(C4)C2)C3)c2ccccc21 (racemic) | 20400 nM | 8.44 | 5620 | 
23 | CCN(CC)CCN1C(=O)C(NC(=O)Nc2ccc(F)cc2)C(=O)N(CC23CC4CC(CC(C4)C2)C3)c2ccccc21 (racemic) | 1660 nM | 8.71 | 851 | 
24 | CCN(CC)CCN1C(=O)C(NC(=O)Nc2ccccc2)C(=O)N(CC2CCCCC2)c2ccccc21 (racemic) [listing 2 of 2 here] |  |  | 1480 | 
25 | O=C(Nc1ccc(F)cc1)NC1C(=O)N(CCN2CCOCC2)c2ccccc2N(CC23CC4CC(CC(C4)C2)C3)C1=O (racemic) [listing 2 of 2 here] |  |  | 646 | 
26 | O=C(Nc1ccccc1)NC1C(=O)N(CCN2CCOCC2)c2cc(F)ccc2N(CC23CC4CC(CC(C4)C2)C3)C1=O (racemic) [listing 2 of 2 here] |  |  | 603 | 
27 | O=C(Nc1ccccc1)NC1C(=O)N(CCN2CCOCC2)c2ccccc2N(CC23CC4CC(CC(C4)C2)C3)C1=O (racemic) |  |  | 3550 | 
28 | O=C(Nc1ccccc1)NC1C(=O)N(CCN2CCOCC2)c2cc(F)ccc2N(CC23CC4CC(CC(C4)C2)C3)C1=O (single isomer, unassigned; (+)) [listing 1 of 2 here] | 2240 nM | 7.31 |  | 
29 | O=C(Nc1ccc(F)cc1)NC1C(=O)N(CCN2CCOCC2)c2ccccc2N(CC23CC4CC(CC(C4)C2)C3)C1=O (single isomer, unassigned; (+)) [listing 1 of 2 here] | 2570 nM | 7.85 |  | 
30 | O=C(Nc1ccc(F)cc1)NC1C(=O)N(CCN2CCOCC2)c2ccccc2N(CC23CC4CC(CC(C4)C2)C3)C1=O (single isomer, unassigned; (+)) [listing 2 of 2 here] |  |  | 182 | 
31 | O=C(Nc1ccccc1)NC1C(=O)N(CCN2CCOCC2)c2cc(F)ccc2N(CC23CC4CC(CC(C4)C2)C3)C1=O (single isomer, unassigned; (+)) [listing 2 of 2 here] |  |  | 46 | 
32 | O=C(Nc1ccccc1)NC1C(=O)N(CCN2CCOCC2)c2cc(F)ccc2N(CC23CC4CC(CC(C4)C2)C3)C1=O (single isomer, unassigned; (-)) [listing 1 of 2 here] | 3090 nM | 8.52 |  | ED50 (Mus musculus [1]): 0.08 µg/kg; Time (Mus musculus [6]): 4 h; clearance [7]: 23 mL/min; half-life [8]: 1.1 h; Vd [9]: 2.2 L/kg; bioavailability [10]: 5%; solubility ([5]; read-out: solubility): 360 µg/mL (≈ 610 µM)
33 | O=C(Nc1ccc(F)cc1)NC1C(=O)N(CCN2CCOCC2)c2ccccc2N(CC23CC4CC(CC(C4)C2)C3)C1=O (single isomer, unassigned; (-)) [listing 1 of 2 here] | 1020 nM | 9.45 |  | solubility [5]: 20 µg/mL (≈ 33.9 µM)
34 | O=C(Nc1ccc(F)cc1)NC1C(=O)N(CCN2CCOCC2)c2ccccc2N(CC23CC4CC(CC(C4)C2)C3)C1=O (single isomer, unassigned; (-)) [listing 2 of 2 here] |  |  | 2880 | 
35 | O=C(Nc1ccccc1)NC1C(=O)N(CCN2CCOCC2)c2cc(F)ccc2N(CC23CC4CC(CC(C4)C2)C3)C1=O (single isomer, unassigned; (-)) [listing 2 of 2 here] |  |  | 1020 | 
36 | O=C(Nc1ccccc1)NC1C(=O)N(CCN2CCOCC2)c2ccccc2N(CC23CC4CC(CC(C4)C2)C3)C1=O (single isomer, unassigned; (-)) |  |  | 8910 | 
37 | CCN(CC)CCN1C(=O)C(NC(=O)Nc2ccccc2)C(=O)N(CC2CCCCC2)c2ccccc21 (single isomer, unassigned; isomer 1) [listing 1 of 2 here] | 2690 nM | 8.23 |  | 
38 | CCN(CC)CCN1C(=O)C(NC(=O)Nc2ccccc2)C(=O)N(CC2CCCCC2)c2ccccc21 (single isomer, unassigned; isomer 1) [listing 2 of 2 here] |  |  | 457 | 
39 | CCN(CC)CCN1C(=O)C(NC(=O)Nc2ccccc2)C(=O)N(CC2CCCCC2)c2ccccc21 (stereo in doubt) [listing 1 of 2 here] | 468 nM | 9.4 |  | 
40 | CCN(CC)CCN1C(=O)C(NC(=O)Nc2ccccc2)C(=O)N(CC2CCCCC2)c2ccccc21 (stereo in doubt) [listing 2 of 2 here] |  |  | 1180 | 
41 | O=C(Nc1ccccc1)NC1C(=O)N(CCN2CCOCC2)c2ccccc2N(CC23CC4CC(CC(C4)C2)C3)C1=O (stereo in doubt; 55) [listing 1 of 2 here] | 1580 nM | 8.03 |  | 
42 | O=C(Nc1ccccc1)NC1C(=O)N(CCN2CCOCC2)c2ccccc2N(CC23CC4CC(CC(C4)C2)C3)C1=O (stereo in doubt; 55) [listing 2 of 2 here] |  |  | 170 | 

From ChEMBL document CHEMBL1806366, “Synthesis and structure-activity relationship of new 1,5-dialkyl-1,5-benzodiazepines as cholecystokinin-2 receptor antagonists” (Bioorg Med Chem, 2011)
